≈ marks a conversion by molar mass, not a printed value.

What is called Ki is a dissociation constant, usually derived from enzyme kinetics or from competition with a known ligand. A high value points to lower affinity. A word on the MIC: it is the lowest concentration found to suppress growth.

For test [1], the target named is Beta-hexosaminidase (Pseudomonas aeruginosa (strain ATCC 15692 / PAO1 / 1C / PRS 101 / LMG12228), UniProt Q9HZK0). Description: Inhibition of Pseudomonas aeruginosa PAO1 nagZ gene after 1.5 hrs by fluorescence spectrophotometry. An outline of the steps: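 Cultures in Mueller-Hinton broth were grown at 37°C to OD600 ~0.5, diluted to 0.25 and grown 1.5 h more. Cells were PBS-washed and sonicated. Lysate protein (15 μg) was incubated with 2 mM 4-MUGlcNAc in PBS pH 7.4 at 37°C for 1–8 h, then quenched with glycine-NaOH pH 10.7. 4-MU fluorescence was read at ex 360/em 450 nm, in triplicate, with heat-denatured lysate controls.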

The test system of test [2] is Pseudomonas aeruginosa. In words: Antimicrobial activity against Pseudomonas aeruginosa PAO1 harboring deltaampD::lox deltaampDh2::lox deltaampDh3::lox after 18 hrs by broth microdilution method. It counts as functional. The conditions noted are these: PAO1, 18 h. An outline of the steps: (§1)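 CLSI broth microdilution in cation-adjusted Mueller-Hinton medium with serial β-lactam dilutions. Each well holds 200 μl broth inoculated with ~10⁴ cells from starter cultures at OD600 ~0.5. Plates shaken at 37°C for 18 h. The MIC is read as the lowest antibiotic concentration showing no growth. Triplicate determinations.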
A general note: Broth dilution looks for growth in wells or tubes with falling amounts of substance.

For test [3], the system named is Pseudomonas aeruginosa. Description: Antimicrobial activity against nagZ gene-deficient Pseudomonas aeruginosa PAO1 after 18 hrs by broth microdilution method. The conditions noted are these: PAO1, 18 h. It is filed as functional. An outline of the steps:
as §1

Test [4] deals with Pseudomonas aeruginosa. In words: Antimicrobial activity against Pseudomonas aeruginosa PAO1 harboring deltaampD::lox deltaampDh2::lox delta ampDh3::lox after 18 hrs by broth microdilution method. It is filed as functional. The conditions noted are these: PAO1, 18 h. The method, boiled down: as §1
Test [5] has as its system Pseudomonas aeruginosa. In words: Antimicrobial activity against Pseudomonas aeruginosa PAO1 after 18 hrs by broth microdilution method. It is filed as functional. Particulars: PAO1, 18 h. The method, boiled down: as §1
The subject of test [6] is Pseudomonas aeruginosa. In words: Antimicrobial activity against ampDh2 gene-deficient Pseudomonas aeruginosa PAO1 after 18 hrs by broth microdilution method in presence of 0.5 mM nagZ inhibitor EtBuPUG. It counts as functional. Particulars: PAO1, 18 h. An outline of the steps: (§2)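 Wells are then inoculated with 100 μl culture and incubated 18 h at 37°C. The MIC is the lowest concentration with no growth. Triplicate determinations.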

Test [7] deals with Pseudomonas aeruginosa. In words: Antimicrobial activity against ampDh3 gene-deficient Pseudomonas aeruginosa PAO1 after 18 hrs by broth microdilution method in presence. It counts as functional. Particulars: PAO1, 18 h. An outline of the steps:
as §2

Test [8] relates to Pseudomonas aeruginosa. Description: Antimicrobial activity against ampDh3 gene-deficient Pseudomonas aeruginosa PAO1 after 18 hrs by broth microdilution method in presence of 0.5 mM nagZ inhibitor EtBuPUG. It is filed as functional. Particulars: PAO1, 18 h. The method, boiled down:
as §2

Test [9] deals with Pseudomonas aeruginosa. Description: Antimicrobial activity against ampDDh2 gene-deficient Pseudomonas aeruginosa PAO1 after 18 hrs by broth microdilution method in presence. It is filed as functional. The conditions noted are these: PAO1, 18 h. The method, boiled down:
as §2

The subject of test [10] is Pseudomonas aeruginosa. In words: Antimicrobial activity against ampDDh2 gene-deficient Pseudomonas aeruginosa PAO1 after 18 hrs by broth microdilution method in presence of 0.5 mM nagZ inhibitor EtBuPUG. It counts as functional. Particulars: PAO1, 18 h. The method, boiled down: as §2
In test [11] the test system is Pseudomonas aeruginosa. In words: Antimicrobial activity against ampDDh3 gene-deficient Pseudomonas aeruginosa PAO1 after 18 hrs by broth microdilution method in presence. It counts as functional. The conditions noted are these: PAO1, 18 h. The method, boiled down: as §2
Test [12] relates to Pseudomonas aeruginosa. In words: Antimicrobial activity against ampDDh3 gene-deficient Pseudomonas aeruginosa PAO1 after 18 hrs by broth microdilution method in presence of 0.5 mM nagZ inhibitor EtBuPUG. It counts as functional. Particulars: PAO1, 18 h. An outline of the steps:
as §2

Test [13] relates to Pseudomonas aeruginosa. Description: Antimicrobial activity against ampDh2 and ampDh3 gene-deficient Pseudomonas aeruginosa PAO1 after 18 hrs by broth microdilution method. It counts as functional. Particulars: PAO1, 18 h. The method, boiled down: as §2
For test [14], the system named is Pseudomonas aeruginosa. In words: Antimicrobial activity against ampDh2 and ampDh3 gene-deficient Pseudomonas aeruginosa PAO1 after 18 hrs by broth microdilution method in presence of 0.5 mM nagZ inhibitor EtBuPUG. It counts as functional. Particulars: PAO1, 18 h. The method, boiled down:
as §2

Test [15] has as its system Pseudomonas aeruginosa. In words: Antimicrobial activity against ampDDh2 and ampDh3 gene-deficient Pseudomonas aeruginosa PAO1 after 18 hrs by broth microdilution method in presence of 0.5 mM nagZ inhibitor EtBuPUG. It counts as functional. Particulars: PAO1, 18 h. An outline of the steps: as §2
The test system of test [16] is Pseudomonas aeruginosa. In words: Antimicrobial activity against Pseudomonas aeruginosa PAO1 after 18 hrs by using 30 ug/disk by agar diffusion method in presence of 0.5 mM nagZ inhibitor EtBuPUG. It is filed as functional. The method, boiled down:
(§3)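 Cultures grown in Mueller-Hinton broth at 37°C to OD600 ~0.5, pelleted, resuspended in 2 ml broth and streaked on Mueller-Hinton agar. […] Inhibition zone diameter measured after overnight incubation at 37°C. Triplicate determinations.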

Test [17] deals with Pseudomonas aeruginosa. In words: Antimicrobial activity against ampDh2 gene-deficient Pseudomonas aeruginosa PAO1 using 30 ug/disk by agar diffusion method in presence of 0.5 mM nagZ inhibitor EtBuPUG. It counts as functional. An outline of the steps:
as §3
A general note: A growth-free zone around the sample is the usual read-out of agar diffusion tests.

Test [18] deals with Pseudomonas aeruginosa. In words: Antimicrobial activity against ampDDh2 and ampDh3 gene-deficient Pseudomonas aeruginosa PAO1 after 18 hrs using […] by agar diffusion method. It counts as functional. The method, boiled down: as §3
The test system of test [19] is Pseudomonas aeruginosa. In words: Antimicrobial activity against Pseudomonas aeruginosa PAO1 harboring deltaampD::lox deltaampDh2::lox delta ampDh3::lox and plasmid pUCP27 after 18 hrs by Etest. It counts as functional. The conditions noted are these: PAO1, 18 h. An outline of the steps:
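Etest strips on Mueller-Hinton agar supplemented with 75 μg/ml tetracycline to maintain the vector or complementation plasmid, run per the manufacturer's recommendations; triplicate determinations.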

Test [20] concerns Pseudomonas aeruginosa. In words: Antimicrobial activity against Pseudomonas aeruginosa PAO1 harboring deltaampD::lox deltaampDh2::lox deltaampDh3::lox deltanagZ::Gm after 18 hrs by Etest. It counts as functional. Particulars: PAO1, 18 h. An outline of the steps: (§4)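 Etest strips on Mueller-Hinton agar plates, run per the manufacturer's recommendations; MICs determined in triplicate.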

The subject of test [21] is Pseudomonas aeruginosa. In words: Antimicrobial activity against Pseudomonas aeruginosa PAO1 after 18 hrs by broth microdilution method in presence of 0.5 mM nagZ inhibitor EtBuPUG. It is filed as functional. The conditions noted are these: PAO1, 18 h. An outline of the steps: as §2
The subject of test [22] is Pseudomonas aeruginosa. In words: Antimicrobial activity against ampD gene-deficient Pseudomonas aeruginosa PAO1 after 18 hrs by broth microdilution method in presence of 0.5 mM nagZ inhibitor EtBuPUG. It is filed as functional. Particulars: PAO1, 18 h. The method, boiled down:
as §2

In test [23] the test system is Pseudomonas aeruginosa. In words: Antimicrobial activity against ampD gene-deficient Pseudomonas aeruginosa PAO1 after 18 hrs by broth microdilution method in absence of EtBuPUG. The conditions noted are these: PAO1, 18 h.
Test [24] relates to Pseudomonas aeruginosa. In words: Antimicrobial activity against ampDh2 gene-deficient Pseudomonas aeruginosa PAO1 after 18 hrs by broth microdilution method in absence of EtBuPUG. The conditions noted are these: PAO1, 18 h.
The test system of test [25] is Pseudomonas aeruginosa. Description: Antimicrobial activity against nagZ gene-deficient Pseudomonas aeruginosa PAO1 after 18 hrs by Etest. The conditions noted are these: PAO1, 18 h. It is filed as functional. An outline of the steps: (§5)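 Strains are P. aeruginosa PAO1 and its insertional nagZ-inactivated derivative. MICs were read from Etest strips on Mueller-Hinton agar, following the manufacturer's recommendations. Each determination was done in triplicate.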

Test [26] has as its system Pseudomonas aeruginosa. Description: Antimicrobial activity against Pseudomonas aeruginosa PAO1 harboring deltaampD::lox deltaampDh2::lox delta ampDh3::lox after 18 hrs by Etest. It is filed as functional. Particulars: PAO1, 18 h. An outline of the steps: as §4
In test [27] the test system is Pseudomonas aeruginosa. In words: Antimicrobial activity against Pseudomonas aeruginosa PAO1 after 18 hrs by Etest. It is filed as functional. The conditions noted are these: PAO1, 18 h. An outline of the steps:
as §5

Sequence of Beta-hexosaminidase (Q9HZK0 whole entry): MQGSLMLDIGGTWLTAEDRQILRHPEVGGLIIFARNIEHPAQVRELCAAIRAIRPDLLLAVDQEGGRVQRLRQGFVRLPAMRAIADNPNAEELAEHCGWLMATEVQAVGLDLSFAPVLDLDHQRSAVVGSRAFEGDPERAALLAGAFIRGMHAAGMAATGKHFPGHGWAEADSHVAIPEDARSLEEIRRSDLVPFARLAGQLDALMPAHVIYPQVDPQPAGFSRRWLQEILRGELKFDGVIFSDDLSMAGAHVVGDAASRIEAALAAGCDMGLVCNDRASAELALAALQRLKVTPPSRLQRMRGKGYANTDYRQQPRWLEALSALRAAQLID

In turn, `CCC(CC)C(=O)N[C@H]1/C(=N/OC(=O)Nc2ccccc2)O[C@H](CO)[C@@H](O)[C@@H]1O` came in with a Ki in test [1] of 3.5 µM.
As to `O=C(O)c1cn(C2CC2)c2cc(N3CCNCC3)c(F)cc2c1=O` [CIPROFLOXACIN], the MIC in test [2], in test [3], in test [4] and in test [5] was 0.2 µg/mL (≈ 0.604 µM) in each case.
For the compound `C[C@H]1[C@H](NC(=O)/C(=N\OC(C)(C)C(=O)O)c2csc(N)n2)C(=O)N1S(=O)(=O)O` [AZTREONAM], the minimum inhibitory concentration (MIC) amounted to 0.25 µg/mL in test [6]; 1.5 µg/mL (≈ 3.44 µM) in test [7]; 0.75 µg/mL in [8]; 16 µg/mL (≈ 36.7 µM) in test [9]; 8 µg/mL in test [10]; 16 µg/mL (≈ 36.7 µM) in [11]. Besides, the MIC was found to be 8 µg/mL in test [12]; 0.5 µg/mL (≈ 1.15 µM) in test [13]; 0.25 µg/mL in [14]; 12 µg/mL in test [15]; 6 µg/mL (≈ 13.8 µM) in test [19]; 4 µg/mL (≈ 9.19 µM) in [20]. Also, the MIC in [3] stood at 0.25 µg/mL (≈ 0.574 µM); in [5], 1 µg/mL (≈ 2.3 µM); in test [21] it was 0.25 µg/mL; in test [22] it was 3 µg/mL; in test [23], 6 µg/mL (≈ 13.8 µM); in test [24], 1 µg/mL (≈ 2.3 µM). Also, the “inhibition zone (IZ)” value stood at 15.1 mm in [16], 14 mm in test [17] and 10.7 mm in [18].
Turning to `C[C@@H](O)[C@H]1C(=O)N2C(C(=O)O)=C(SCCNC=N)C[C@H]12` [IMIPENEM ANHYDROUS], the MIC in test [20] was 1.5 µg/mL (≈ 5.01 µM); in test [25], 2 µg/mL (≈ 6.68 µM); in test [26] it was 1.5 µg/mL (≈ 5.01 µM); in [27], 3 µg/mL (≈ 10 µM).
